Test results from article PMC4764504 (Journal of medicinal chemistry, 2015).
“And” between values parts separate entries of the source, which are not always exact repeats. Equal values may be shown once.

How the values were obtained:
[1] = test system: BALB/c Mice with Subcutaneous Flank DBT Tumors; assay: Whole body biodistribution in mice with subcutaneous DBT gliomas; format: in vivo, mouse; conditions: for biodistribution, tumor uptake: subcutaneous DBT tumor
Method in brief: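 Male BALB/c mice carried subcutaneous flank DBT tumors (5 × 10⁵ cells) and were used at day 14. Under 1% isoflurane–oxygen, each received ~56 μCi (2.07 MBq) of ⁷⁶Br-labelled or 45 μCi (1.67 MBq) of ¹²³I-labelled test compound by tail vein in 0.9% saline. Mice were killed at 5 min, 30 min, 1, 3 and 24 h (n = 4 per time). Tissues were weighed and γ-counted with decay correction, giving % ID/g.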

DBT glioma cells = assay: Competitive amino acid cell uptake assays; format: cell-based, mouse; conditions: 60 s, 37 °C
Method in brief: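 Mouse DBT glioma cells were seeded at 1 × 10⁵ cells/well and grown 48 h in 10% FBS DMEM under 5% CO₂. Cells were washed twice in 37 °C buffer, then exposed for 60 s at 37 °C, pH 7.40, to the radiotracer. Buffers were Na phosphate-buffered saline or choline-substituted Na-free buffer. Controls had 10 mM sucrose; BCH was 10 mM. Cells were washed with ice-cold buffer, lysed in 0.2% SDS/0.2 M NaOH, γ-counted, and normalized to added activity and BCA protein. Values are % of control, triplicate × two plates.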

biodistribution, blood ([1]; 5 min after i.v. injection): 3.86 ± 0.50 % ID/g
biodistribution, blood ([1]; 30 min after i.v. injection): 1.07 ± 0.16 % ID/g
biodistribution, blood ([1]; 1 h after i.v. injection): 0.37 ± 0.05 % ID/g
biodistribution, blood ([1]; 3 h after i.v. injection): 0.07 ± 0.02 % ID/g
biodistribution, blood ([1]; 24 h after i.v. injection): 0.0005 ± 0.0000 % ID/g
biodistribution, bone ([1]; 5 min after i.v. injection): 1.94 ± 0.28 % ID/g
biodistribution, bone ([1]; 30 min after i.v. injection): 1.20 ± 0.21 % ID/g
biodistribution, bone ([1]; 1 h after i.v. injection): 0.55 ± 0.39 % ID/g
biodistribution, bone ([1]; 3 h after i.v. injection): 0.39 ± 0.35 % ID/g
biodistribution, bone ([1]; 24 h after i.v. injection): 0.0042 ± 0.0020 % ID/g
biodistribution, brain ([1]; 5 min after i.v. injection): 0.27 ± 0.03 % ID/g
biodistribution, brain ([1]; 30 min after i.v. injection): 0.17 ± 0.04 % ID/g
biodistribution, brain ([1]; 1 h after i.v. injection): 0.27 ± 0.35 % ID/g
biodistribution, brain ([1]; 3 h after i.v. injection): 0.07 ± 0.00 % ID/g
biodistribution, brain ([1]; 24 h after i.v. injection): 0.0010 ± 0.0003 % ID/g
biodistribution, fat ([1]; 5 min after i.v. injection): 0.87 ± 0.26 % ID/g
biodistribution, fat ([1]; 30 min after i.v. injection): 0.22 ± 0.09 % ID/g
biodistribution, fat ([1]; 1 h after i.v. injection): 0.19 ± 0.07 % ID/g
biodistribution, fat ([1]; 3 h after i.v. injection): 0.04 ± 0.01 % ID/g
biodistribution, heart ([1]; 5 min after i.v. injection): 2.30 ± 0.02 % ID/g
biodistribution, heart ([1]; 30 min after i.v. injection): 1.78 ± 0.35 % ID/g
biodistribution, heart ([1]; 1 h after i.v. injection): 0.90 ± 0.06 % ID/g
biodistribution, heart ([1]; 3 h after i.v. injection): 0.18 ± 0.05 % ID/g
biodistribution, heart ([1]; 24 h after i.v. injection): 0.0005 ± 0.0005 % ID/g
biodistribution, kidney ([1]; 5 min after i.v. injection): 31.27 ± 6.91 % ID/g
biodistribution, kidney ([1]; 30 min after i.v. injection): 9.90 ± 3.24 % ID/g
biodistribution, kidney ([1]; 1 h after i.v. injection): 2.68 ± 0.55 % ID/g
biodistribution, kidney ([1]; 3 h after i.v. injection): 0.39 ± 0.09 % ID/g
biodistribution, kidney ([1]; 24 h after i.v. injection): 0.0032 ± 0.0017 % ID/g
biodistribution, liver (all) ([1]; 5 min after i.v. injection): 2.83 ± 0.25 % ID/g
biodistribution, liver (all) ([1]; 30 min after i.v. injection): 0.91 ± 0.20 % ID/g
biodistribution, liver (all) ([1]; 1 h after i.v. injection): 0.25 ± 0.03 % ID/g
biodistribution, liver (all) ([1]; 3 h after i.v. injection): 0.07 ± 0.02 % ID/g
biodistribution, liver (all) ([1]; 24 h after i.v. injection): 0.0006 ± 0.0002 % ID/g
biodistribution, lung ([1]; 5 min after i.v. injection): 3.54 ± 0.31 % ID/g
biodistribution, lung ([1]; 30 min after i.v. injection): 1.01 ± 0.28 % ID/g
biodistribution, lung ([1]; 1 h after i.v. injection): 0.33 ± 0.06 % ID/g
biodistribution, lung ([1]; 3 h after i.v. injection): 0.06 ± 0.02 % ID/g
biodistribution, lung ([1]; 24 h after i.v. injection): 0.0007 ± 0.0006 % ID/g
biodistribution, muscle ([1]; 5 min after i.v. injection): 1.65 ± 0.05 % ID/g
biodistribution, muscle ([1]; 30 min after i.v. injection): 1.41 ± 0.22 % ID/g
biodistribution, muscle ([1]; 1 h after i.v. injection): 0.68 ± 0.17 % ID/g
biodistribution, muscle ([1]; 3 h after i.v. injection): 0.12 ± 0.06 % ID/g
biodistribution, muscle ([1]; 24 h after i.v. injection): 0.0011 ± 0.0006 % ID/g
biodistribution, pancreas ([1]; 5 min after i.v. injection): 29.26 ± 8.15 % ID/g
biodistribution, pancreas ([1]; 30 min after i.v. injection): 21.03 ± 4.38 % ID/g
biodistribution, pancreas ([1]; 1 h after i.v. injection): 5.75 ± 1.20 % ID/g
biodistribution, pancreas ([1]; 3 h after i.v. injection): 0.99 ± 0.46 % ID/g
biodistribution, pancreas ([1]; 24 h after i.v. injection): 0.0052 ± 0.0021 % ID/g
biodistribution, spleen ([1]; 5 min after i.v. injection): 3.92 ± 0.99 % ID/g
biodistribution, spleen ([1]; 30 min after i.v. injection): 2.23 ± 0.34 % ID/g
biodistribution, spleen ([1]; 1 h after i.v. injection): 0.68 ± 0.12 % ID/g
biodistribution, spleen ([1]; 3 h after i.v. injection): 0.15 ± 0.05 % ID/g
biodistribution, spleen ([1]; 24 h after i.v. injection): 0.0012 ± 0.0010 % ID/g
biodistribution, tumor uptake ([1]; 5 min after i.v. injection): 2.8 ± 0.8 % ID/g and 2.78 ± 0.83 % ID/g
biodistribution, tumor uptake ([1]; 30 min after i.v. injection): 2.7 ± 0.6 % ID/g and 2.68 ± 0.56 % ID/g
biodistribution, tumor uptake ([1]; 1 h after i.v. injection): 1.53 ± 0.66 % ID/g
biodistribution, tumor uptake ([1]; 3 h after i.v. injection): 0.65 ± 0.16 % ID/g
biodistribution, tumor uptake ([1]; 24 h after i.v. injection): 0.0012 ± 0.0007 % ID/g
biodistribution, thyroid ([1]; thyroid, 5 min after i.v. injection): 2.51 ± 0.39 % ID/g
thyroid uptake ([1]; thyroid, 5 min after injection): 2.5 ± 0.4 % ID/organ
biodistribution, thyroid ([1]; thyroid, 30 min after i.v. injection): 1.38 ± 0.38 % ID/g
biodistribution, thyroid ([1]; thyroid, 1 h after i.v. injection): 0.97 ± 0.28 % ID/g
biodistribution, thyroid ([1]; thyroid, 3 h after i.v. injection): 0.65 ± 0.29 % ID/g
thyroid activity ([1]; thyroid, 3 h after injection): approximately 0.7 % ID/organ
biodistribution, thyroid ([1]; thyroid, 24 h after i.v. injection): 0.6527 ± 0.2135 % ID/g
thyroid activity ([1]; thyroid, 24 h after injection): approximately 0.7 % ID/organ
thyroid activity as share of the administered activity ([1]; thyroid, 24 h after injection): less than 1%
SMILES: C[C@](N)(/C=C/[123I])C(=O)O [[^123I]8, (S)-amino-2-methyl-4-[^123I]iodo-3-(E)-butenoic acid, reference compound]
uptake relative to control (DBT glioma cells; Na BCH condition (BCH 10 mM, system L inhibitor, sodium buffer)): 39 ± 12%
uptake compared to sodium control (DBT glioma cells; choline + BCH (sodium-free, Cho-BCH)): 31 ± 12%
uptake compared to the sodium control (DBT glioma cells; choline control (sodium-free, Cho-sucrose)): 33 ± 6.6%
uptake relative to the control (DBT glioma cells; in the presence of MeAIB (10 mM, system A inhibitor), sodium buffer): 25 ± 3.4%
